From ChEMBL document CHEMBL1147788, “Design, synthesis, and preliminary biological evaluation of 2,3-dihydro-3-hydroxymethyl-1,4-benzoxazine derivatives” (2006)
Activity calls are given as the source filed them. The rule behind the calls is not given here.

Key:
A549 [1] = assay: Antiproliferative activity against human A549 cell line at 400 uM after 48 hrs by MTT assay; assay type: functional, cell-based
In short: (§1)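 A549 cells grown in medium with or without compound at 50–400 µM for 24 and 48 h; viability read by MTT assay and expressed as percent of vehicle (DMSO) control. Means ± SE of three independent experiments; significance tested against control.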

HUVEC [2] = assay: Induction of HUVEC cell line apoptosis at 100 uM; assay type: functional, cell-based; conditions: Homo sapiens
In short: (§2)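 HUVECs in MCDB131 with 10% fetal calf serum and […] bFGF, passages 10–20. Apoptosis induced by growth-factor deprivation. Cells cultured with or without compound at 25–200 µM for 24 and 48 h. Means ± SE of three independent experiments versus control.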

A549 [3] = assay: Decrease in viability of human A549 cell line at 200 uM after 48 hrs relative to control by MTT assay; assay type: functional; in short: as §1
A549 [4] = assay: Decrease in viability of human A549 cell line at 200 uM after 24 hrs relative to control by MTT assay; assay type: functional, cell-based; in short: as §1
A549 [5] = assay: Antiproliferative activity against human A549 cell line at 400 uM after 24 hrs by MTT assay; assay type: functional, cell-based; in short: as §1
HUVEC [6] = assay: Induction of HUVEC cell line apoptosis at 200 uM; assay type: functional, cell-based; conditions: Homo sapiens; in short: as §2
HUVEC [7] = assay: Induction of HUVEC cell line apoptosis at 25 uM; assay type: functional, cell-based; conditions: Homo sapiens; in short: as §2
A549 [8] = assay: Decrease in viability of human A549 cell line at 50 uM after 48 hrs relative to control by MTT assay; assay type: functional, cell-based; in short: as §1
HUVEC [9] = assay: Induction of HUVEC cell line apoptosis at 50 uM; assay type: functional, cell-based; conditions: Homo sapiens; in short: as §2
HUVEC [10] = assay: Inhibition of HUVEC cell line apoptosis at 100 uM; assay type: functional, cell-based; conditions: Homo sapiens; in short: as §2
HUVEC [11] = assay: Inhibition of HUVEC cell line apoptosis at 50 uM; assay type: functional, cell-based; conditions: Homo sapiens; in short: as §2
HUVEC [12] = assay: Inhibition of HUVEC cell line apoptosis at 200 uM; assay type: functional, cell-based; conditions: Homo sapiens; in short: as §2
A549 [13] = assay: Antiproliferative activity against human A549 cell line by MTT assay; assay type: functional, cell-based; in short: as §1
A549 [14] = assay: Decrease in viability of human A549 cell line at 400 uM after 48 hrs relative to control by MTT assay; assay type: functional; in short: as §1
A549 [15] = assay: Decrease in viability of human A549 cell line at 400 uM after 24 hrs relative to control by MTT assay; assay type: functional; in short: as §1
A549 [16] = assay: Antiproliferative activity against human A549 cell line at 200 uM after 48 hrs by MTT assay; assay type: functional, cell-based; in short: as §1

SMILES	Activity (A549 [1])	Activity (HUVEC [2])	Activity (A549 [3])	Activity (A549 [4])	Activity (A549 [5])	Activity (HUVEC [6])	Activity (HUVEC [7])	Activity (A549 [8])	Activity (HUVEC [9])	Activity (HUVEC [10])	Activity (HUVEC [11])	Activity (HUVEC [12])	Activity (A549 [13])	Activity (A549 [14]) [%]	Activity (A549 [15]) [%]	Activity (A549 [16])
OCC1COc2c(Cl)cc(Cl)cc2N1 (stereo unspecified)	Active	Active	Active	Active	Active	Active	Active	Active	Active	–	–	–	–	–	–	–
Nc1ccc2c(c1)NC(CO)CO2 (stereo unspecified)	–	–	–	–	–	–	–	–	–	Active	Active	Active	inactive	–	–	–
OCC1COc2c(Cl)cccc2N1 (stereo unspecified)	–	Active	–	–	–	Active	Active	–	Active	–	–	–	inactive	–	–	–
OCC1COc2ccccc2N1 (stereo unspecified)	–	Active	–	–	–	Active	Active	–	Active	–	–	–	inactive	–	–	–
Cc1ccc2c(c1)NC(CO)CO2 (stereo unspecified)	–	Active	–	–	–	Active	Active	–	Active	–	–	–	inactive	–	–	–
CC(C)(C)c1ccc2c(c1)NC(CO)CO2 (stereo unspecified)	–	Active	72.6%	–	–	Active	Active	–	Active	–	–	–	–	59.5	77.8	–
OCC1COc2ccc(Cl)cc2N1 (stereo unspecified)	Active	Active	–	–	–	Active	Active	–	Active	–	–	–	–	–	–	Active
